pIC50: −log10 of the molar value. The source made the active and inactive calls. No cut-off for these calls is given here.
Experiments:
[1] = system: K562; test: Induction of apoptosis in human K562 cells assessed as cleavage of caspase-9 at 1 uM after 36 hrs by Western blot analysis; type: functional, cell-based
Method in brief: (§1)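 K562 cells in 6 cm dishes treated 36 h at various concentrations. Cells lysed on ice for 0.5 h and spun at 20,000 g. Protein measured by BCA. Lysates run on 12% SDS-PAGE and transferred to PVDF. Membranes blocked in 5% milk and probed overnight at 4 °C with primary antibody against cleaved caspase-9, -7, -3, cleaved PARP or Bcl-XL.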

[2] = system: NCI-H520; test: Antiproliferative activity against human NCI-H520 cells after 48 hrs by MTT assay; type: functional, cell-based; conditions: NCI-H520, 48 h
Method in brief: (§2)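 Adherent lines seeded at 6×10^3 cells/well and allowed 12 h attachment. Media: NCI-H520 and HeLa RPMI-1640; HepG2, MCF-7, CNE-2, A375, A172 and U118-MG DMEM; U251 MEM-EBSS; all with 10% FBS, 37 °C, 5% CO2. Dosed 48 h at final 50, 25, 10, 1 and 0.1 μM. MTT 4 h, formazan dissolved in DMSO, A490. IC50 from the dose series.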

[3] = system: K562; test: Induction of apoptosis in human K562 cells assessed as loss of mitochondrial membrane potential at 1 uM after 24 hrs by JC-1 staining based fluorescence microscopy; type: functional, cell-based
Method in brief: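 K562 cells exposed to 1 μM for 24 h. Stained with a JC-1 kit and viewed by fluorescence microscopy (red aggregates versus green monomers). Untreated cells served as blank; CCCP at 10 μM as positive control.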

[4] = system: K562; test: Induction of apoptosis in human K562 cells after 48 hrs by annexin V/PI staining based flow cytometry; type: functional, cell-based
[5] = system: HepG2; test: Antiproliferative activity against human HepG2 cells after 48 hrs by MTT assay; type: functional, cell-based; conditions: HepG2, 48 h; method in brief: as §2
[6] = system: K562; test: Induction of apoptosis in human K562 cells assessed as early apoptotic cells at 0.05 uM after 48 hrs by annexin V/PI staining based flow cytometry (reference value: 3.89 %); type: functional
[7] = system: K562; test: Antiproliferative activity against human K562 cells after 48 hrs by MTT assay; type: functional, cell-based; conditions: K562, 48 h
Method in brief: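 K562 suspension cells in RPMI-1640 with 10% FBS, 37 °C, 5% CO2. Seeded at 1.5×10^4 cells/well, exposed 48 h to final 50, 25, 10, 1 and 0.1 μM. MTT (5 mg/mL) added for 4 h at 37 °C. IC50 from the dose series.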

[8] = system: K562; test: Induction of apoptosis in human K562 cells assessed as early apoptotic cells at 0.25 uM after 48 hrs by annexin V/PI staining based flow cytometry (reference value: 3.89 %); type: functional
[9] = system: MCF7; test: Antiproliferative activity against human MCF7 cells after 48 hrs by MTT assay; type: functional, cell-based; conditions: MCF7, 48 h; method in brief: as §2
[10] = system: K562; test: Induction of apoptosis in human K562 cells assessed as cleavage of caspase-3 at 1 uM after 36 hrs by Western blot analysis; type: functional, cell-based; method in brief: as §1
[11] = system: Calf thymus DNA; test: Binding affinity to calf thymus DNA at 10 uM after 5 mins by UV-vis spectroscopy; type: nucleic-acid assay; conditions: Bos taurus
Method in brief: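 Compound in 5 mM Tris-HCl, 50 mM NaCl, pH 7.2, titrated with ct DNA at 0–30 μM (bp). Incubated 5 min before reading. Absorbance at 425 nm followed. Kb taken as slope/intercept of [DNA]/(εa−εf) versus [DNA]. ct DNA quantified with ε260 6600 M⁻¹cm⁻¹.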

[12] = system: A-375; test: Antiproliferative activity against human A375 cells after 48 hrs by MTT assay; type: functional, cell-based; conditions: A-375, 48 h; method in brief: as §2

pIC50 [2]: 5.99
pIC50 [5]: 6.49
pIC50 [7]: 6.34
pIC50 [9]: 5.59
Kb [11]: 5.1 ×10⁴ /M
pIC50 [12]: 6.80
SMILES: Cc1cccc2c(=O)c3c(NCc4ccncc4)ccc(C(=O)NCCN(C)C)c3[nH]c12
Activity [1]: Active
Activity [3]: Active
Activity [4]: Dose-dependent effect
Activity [6]: 8.98%
Activity [8]: 15.64%
Activity [10]: Active

Source: ChEMBL document CHEMBL3407337, “Molecular design, synthesis and biological research of novel pyridyl acridones as potent DNA-binding and apoptosis-inducing agents” (Eur J Med Chem, 2015)
